Screening data: PubChem, several laboratories
The list is not random: actives were taken first. Their share in the collection is about 1.7%.
TPT1 inh – Candida albicans TPT1 enzyme inhibitors, primary screen, biochemical, fluorescence polarization | tRNA 2'-phosphotransferase TPT1 (Candida albicans SC5314) | recombinant caTPT1, FP RNA substrate dephosphorylation | inhibition, % at 5 µM | actives 0.81% (n = 300,000);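 active = inhibition above the mean of all tested compounds plus 3 SD, set per screening campaign, cut at about 24% in these data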
IDE cell activ – human IDE activators in live cells, primary screen, fluorescence polarization, HEK cells, FAbeta-B substrate | actives 0.073% (n = 340,000) | FAbeta-B cleavage; 0% vehicle, 100% cell-free pure enzyme wells | activation, % at 5.96 µM;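 active = activation above the mean of all tested compounds plus 3 SD, set per screening campaign, cut at about 17% in these data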
Target sequence (P14735 whole entry, looked up): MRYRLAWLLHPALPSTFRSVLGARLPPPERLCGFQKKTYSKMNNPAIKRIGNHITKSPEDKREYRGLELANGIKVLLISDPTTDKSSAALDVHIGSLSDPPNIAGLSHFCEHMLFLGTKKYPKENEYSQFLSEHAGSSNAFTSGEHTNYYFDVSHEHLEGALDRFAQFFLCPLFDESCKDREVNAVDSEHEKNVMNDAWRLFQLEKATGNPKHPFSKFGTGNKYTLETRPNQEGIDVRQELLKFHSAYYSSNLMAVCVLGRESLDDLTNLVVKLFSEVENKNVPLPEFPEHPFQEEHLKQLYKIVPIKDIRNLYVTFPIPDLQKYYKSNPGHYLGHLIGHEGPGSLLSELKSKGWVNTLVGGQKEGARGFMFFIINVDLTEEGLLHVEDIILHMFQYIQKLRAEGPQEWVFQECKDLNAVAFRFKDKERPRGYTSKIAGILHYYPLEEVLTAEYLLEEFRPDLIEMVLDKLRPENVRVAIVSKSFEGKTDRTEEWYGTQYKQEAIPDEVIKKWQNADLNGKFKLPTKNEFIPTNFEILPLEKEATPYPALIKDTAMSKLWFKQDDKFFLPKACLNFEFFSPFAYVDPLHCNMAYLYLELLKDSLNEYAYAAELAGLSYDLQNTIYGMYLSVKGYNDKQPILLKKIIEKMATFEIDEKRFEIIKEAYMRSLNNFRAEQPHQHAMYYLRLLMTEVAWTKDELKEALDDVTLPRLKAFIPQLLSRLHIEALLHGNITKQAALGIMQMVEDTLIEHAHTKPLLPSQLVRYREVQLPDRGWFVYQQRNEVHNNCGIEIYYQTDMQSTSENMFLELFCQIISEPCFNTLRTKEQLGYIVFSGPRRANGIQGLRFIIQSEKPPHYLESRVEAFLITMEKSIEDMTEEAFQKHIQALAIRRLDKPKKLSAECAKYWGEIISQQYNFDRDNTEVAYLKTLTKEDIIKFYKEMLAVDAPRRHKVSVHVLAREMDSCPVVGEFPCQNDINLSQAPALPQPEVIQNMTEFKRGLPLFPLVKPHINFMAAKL
HNF4A DNA FP – change in binding of human HNF4A to DNA, primary screen, biochemical, fluorescence polarization, FITC-DNA; actives 0.3% (n = 360,000); activity change, % at 10 µM; Hepatocyte nuclear factor 4-alpha (Homo sapiens), P41235; 1 h; in the data active = activity change above about 30%, passing the limit was not always enough
TbMetRS inhib – T. brucei MetRS inhibitors, primary screen, biochemical, luminescence; actives 0.4% (n = 360,000); AID 624268, 2012; purified T. brucei MetRS, ATP depletion, Kinase-Glo luminescence; inhibition, % at 11.9 µM;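 active = inhibition above a per-plate cutoff of the control wells' mean inhibition plus 3 SD, cut at about 5.5% in these data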
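technique = Kinase-Glo luminescence, ATP depletion format | system = purified MetRS (methionyl-tRNA synthetase) enzyme from Trypanosoma brucei | timing = 15 min preincubation, 2 h reaction, all 25 °C | evaluation = percent inhibition versus plate control medians | dosing = single dose, 11.9 µM final nominal, 0.9% final DMSO | also added = substrates ATP, L-methionine and bulk Escherichia coli tRNA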
CSN deneddyl inh – inhibitors of CSN-mediated cullin deneddylation, primary screen, biochemical, fluorescence polarization, uHTS | inhibition, % at 12.5 µM | COP9 signalosome complex subunit 5 (Homo sapiens), Q92905 | AID 651999, 2013 | Purified CSN, SCF-Nedd8-OG deneddylation | actives 0.38% (n = 360,000);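 active = pattern-corrected inhibition above about 35%, with an unprinted fluorescence ratio check between 0.5 and 1.5, limit read from the data, passing the limit was not always enough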
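Assay system: HEK293T-derived human Csn5 enzyme; quantity: 0.24 nM enzyme; medium: Tris/NaCl/DTT buffer, pH 7.5; also added: substrate SCFSkp2-Nedd8OG, 10 nM; doses: 12.5 µM compound; schedule: 90 min reaction at room temperature; signal: FP; read-out: % inhibition of substrate cleavage by Csn5; benchmarks: substrate-only high control, full reaction low control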
IDE cell inh – human IDE inhibitors in live cells, primary screen, fluorescence polarization, HEK cells, FAbetaB substrate. inhibition, % at 5.59 µM. Insulin-degrading enzyme (Homo sapiens), P14735. FAbetaB cleavage. actives 0.41% (n = 320,000);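 active = percent inhibition above the average of all tested compounds plus 3 SD, set per screening campaign, cut at about 16% in these data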;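 also: IDE supplied by intact live HEK cells; FP after avidin binding of uncleaved biotin substrate so inhibition keeps polarization high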
caTPT1 confirm – Candida albicans TPT1 inhibitors, confirmation, biochemical, fluorescence polarization, triplicate; shares compounds with TPT1 inh; recombinant caTPT1, RNase T1 coupled; inhibition, % at 5 µM; actives 74% (n = 2,400); AID 2149, 2009;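 active = inhibition above the primary screen limit, the mean inhibition of all tested compounds plus 3 SD, cut at about 25% in these data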
RNase T1 counter – RNase T1 inhibitors, counter-screen for TPT1 inhibitor project, biochemical, fluorescence polarization; shares compounds with TPT1 inh; RNase T1 cleavage, 1536-well; inhibition, % at 5 µM; actives 83% (n = 2,400); AID 2153, 2009;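 active = inhibition above the solvent-only control well mean plus 3 SD, limit set per screening run, cut at about 23% in these data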;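 also: inhibitors block cleavage so intact labeled substrate keeps polarization high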
Large screens that a line does not name were inactive (follow-up assays come after a bar, where shown).

O=C(CSc1nc2ncc(Cl)cc2[nH]1)NCCc1ccc(F)cc1	none
COc1ccc(C(=O)C(=O)N2CCN(c3ccccc3F)CC2)cc1	none (no result: TPT1 inh, IDE cell activ, IDE cell inh)
Cc1cccc(C)c1Nc1c(-c2ccc(N3CCOCC3)cc2)nc2ncccn12	TPT1 inh 30 | caTPT1 confirm 34 | RNase T1 counter 41
CC(=O)c1ccc(NC(=O)CNc2cc(S(=O)(=O)N3CCOCC3)ccc2N2CCCC2)cc1	none (no result: TPT1 inh, IDE cell inh)
O=C(NNC(=O)C1CC1)c1ccccc1[N+](=O)[O-]	none (no result: TPT1 inh, IDE cell inh)
O=C(CCCN1C(=O)/C(=C/c2cccs2)SC1=S)Nc1cccc(C(=O)O)c1	none
COc1ccc(/C=N/Nc2ccc(C(F)(F)F)cc2[N+](=O)[O-])cc1	TPT1 inh 62 | caTPT1 confirm inactive | RNase T1 counter inactive
CCOC(=O)C1=C(COC(=O)C2CC(=O)N(c3ccccc3F)C2)NC(=O)NC1C (stereo not given)	none (no result: TPT1 inh)
COC(=O)[C@@H]1C[C@@H]2CC[C@@H](O)C[C@@H]2N1Cc1ccccc1OS(=O)(=O)c1ccc(C)cc1	TPT1 inh 34 | caTPT1 confirm 37 | RNase T1 counter 48
CN(C)CCNC(=O)/C(=C/c1ccc(-c2ccc(Cl)cc2)o1)NC(=O)c1ccccc1	TPT1 inh 41 | caTPT1 confirm inactive | RNase T1 counter inactive
COc1ccccc1NC(=O)c1ccc(NC(=O)CSc2ncn[nH]2)cc1	none
O=C(CCN1C(=O)/C(=C\c2cccs2)SC1=S)Nc1ccccn1	TPT1 inh 32 | caTPT1 confirm 28 | RNase T1 counter 41
O=c1[nH]ncc2c3ccccc3n(Cc3cccc(Cl)c3)c12	TPT1 inh 69, HNF4A DNA FP 63 | caTPT1 confirm 157 | RNase T1 counter 137
O=[N+]([O-])c1ccc(C[n+]2cccc3ccccc32)cc1	TPT1 inh 56 | caTPT1 confirm 27 | RNase T1 counter 36
CCc1nnc(NC(=O)CCC(=O)NC2CCCc3ccccc32)s1 (stereo not given)	none
O=c1c(/C=C(\O)c2ccccc2)nc2ccccc2n1-c1ccccc1	TPT1 inh 119, HNF4A DNA FP 46 | caTPT1 confirm 86 | RNase T1 counter 95
CCOC(=O)c1sc(N)c(C#N)c1COC(=O)CNC(=O)c1ccccc1	TPT1 inh 79, HNF4A DNA FP 74, CSN deneddyl inh 41 | caTPT1 confirm 92 | RNase T1 counter 100
Cc1cc([N+](=O)[O-])ccc1-c1ccc(/C=N/NC(=O)Cc2ccccc2)o1	TPT1 inh 24 | caTPT1 confirm 24 | RNase T1 counter 37
CC12C=CC3(O1)C(C(=O)N(c1cccnc1)C3C(=O)NC1CCCCC1)C2C(=O)Nc1ccccc1 (stereo not given)	none
CN(C)c1ccc(/C=C(/NC(=O)c2ccccc2)C(=O)N2CCCC2)cc1	TPT1 inh 60, CSN deneddyl inh 38 | caTPT1 confirm 35 | RNase T1 counter 44
Cc1cc(C)c2cc(C#N)c(NCCNC(=O)c3cccnc3)nc2c1	none (no result: TPT1 inh, IDE cell activ, IDE cell inh)
Cc1csc(SC(C)C(=O)NCC2CCCO2)n1 (stereo not given)	none
COc1cc(-c2noc(C)c2C(=O)NCCCN2CCOCC2)cc(OC)c1OC	none (no result: TPT1 inh)
COc1ccc(C(=O)OCC(=O)NCc2ccc3c(c2)OCO3)cc1S(=O)(=O)N1CCOCC1	none (no result: TPT1 inh)
C=C[C@@H]1c2cc(C)ccc2N(S(=O)(=O)c2ccc(C)cc2)[C@H](c2ccccc2C(F)(F)F)C1(C#N)C#N	none (no result: TPT1 inh)
CCc1nnc(SCC(=O)Nc2ccccc2)n1CC1CCCO1 (stereo not given)	none (no result: TPT1 inh, IDE cell inh)
Cc1ccc2c(Cl)c(Cc3ccccc3)c(=S)[nH]c2n1	none (no result: TPT1 inh, IDE cell inh)
Cc1ccc(-n2nnnc2CNC(=O)c2ccc3c(c2)OCO3)cc1C	none
O=C(CCN1C(=O)/C(=C/c2cccs2)SC1=S)Nc1cccc(C(=O)O)c1	TPT1 inh 53 | caTPT1 confirm 48 | RNase T1 counter 63
COc1ccc(OC)c(CN2CCN(CC(=O)Nc3ccccc3C(=O)NC3CC3)CC2)c1	none (no result: TPT1 inh)
C/C(=N\NC(=O)c1c(C)nc2ccccn12)c1ccc(O)cc1O	TPT1 inh 35 | caTPT1 confirm 38 | RNase T1 counter 41
CCOC(=O)c1[nH]c(C)c(C(=O)Nc2ccc(C)c(Cl)c2)c1C	TPT1 inh 28 | caTPT1 confirm inactive | RNase T1 counter inactive
O=C(CCN1C(=O)/C(=C/c2cccs2)SC1=S)Nc1ccccc1O	TPT1 inh 24 | caTPT1 confirm 25 | RNase T1 counter 36
CC(=O)N1CCOCCOCCN(C(C)=O)CCOCC1	none
COc1ccc(/C=C2\SC(=S)N(CCCC(=O)Nc3ccccc3C(=O)O)C2=O)cc1OC	TPT1 inh 39 | caTPT1 confirm 70 | RNase T1 counter 77
O=C(C1CCC(CNS(=O)(=O)c2cccs2)CC1)N1CCCCC1 (stereo not given)	none
NC(=S)N/N=C/c1ccc(-c2ccc([N+](=O)[O-])cc2)o1	TPT1 inh 27 | caTPT1 confirm 36 | RNase T1 counter 47
COc1cc(/C=C(\C#N)c2nc3ccccc3s2)ccc1OCC(=O)Nc1ccccc1	TPT1 inh 60, HNF4A DNA FP 33, CSN deneddyl inh 40, IDE cell inh 28 | caTPT1 confirm 32 | RNase T1 counter 44
CCO[C@H]1OC(C(=O)NCc2nc3ccccc3[nH]2)=C[C@@H](c2ccccc2)[C@@H]1CCCO	none
O=C(c1cc2ccccc2oc1=O)N(Cc1cccs1)Cc1cccs1	none
CN(C)c1ccc(/C=C/c2nc3ccccc3c(=O)n2CCO)cc1	TPT1 inh 80 | caTPT1 confirm 84 | RNase T1 counter 95
O=c1[nH]c2cc3c(cc2cc1CN(Cc1cccs1)Cc1nnnn1Cc1ccco1)OCCO3	TPT1 inh 31 | caTPT1 confirm inactive | RNase T1 counter inactive
